KCNQ1 pot: potentiators or activators of KCNQ1 channel, primary screen, cell-based, thallium flux, high-throughput. B-score at 10 µM. CHO-K1 KCNQ1, thallium flux FluxOR fluorescence; hits give high values. 310,000 compounds, 0.35% hits. Potassium voltage-gated channel subfamily KQT member 1 (Homo sapiens), P51787;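 active means fluorescence ratio B-score, a plate-corrected score, at least three library SD, with initial intensity B-score within 5 SD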
Target sequence (P51787 whole entry, looked up): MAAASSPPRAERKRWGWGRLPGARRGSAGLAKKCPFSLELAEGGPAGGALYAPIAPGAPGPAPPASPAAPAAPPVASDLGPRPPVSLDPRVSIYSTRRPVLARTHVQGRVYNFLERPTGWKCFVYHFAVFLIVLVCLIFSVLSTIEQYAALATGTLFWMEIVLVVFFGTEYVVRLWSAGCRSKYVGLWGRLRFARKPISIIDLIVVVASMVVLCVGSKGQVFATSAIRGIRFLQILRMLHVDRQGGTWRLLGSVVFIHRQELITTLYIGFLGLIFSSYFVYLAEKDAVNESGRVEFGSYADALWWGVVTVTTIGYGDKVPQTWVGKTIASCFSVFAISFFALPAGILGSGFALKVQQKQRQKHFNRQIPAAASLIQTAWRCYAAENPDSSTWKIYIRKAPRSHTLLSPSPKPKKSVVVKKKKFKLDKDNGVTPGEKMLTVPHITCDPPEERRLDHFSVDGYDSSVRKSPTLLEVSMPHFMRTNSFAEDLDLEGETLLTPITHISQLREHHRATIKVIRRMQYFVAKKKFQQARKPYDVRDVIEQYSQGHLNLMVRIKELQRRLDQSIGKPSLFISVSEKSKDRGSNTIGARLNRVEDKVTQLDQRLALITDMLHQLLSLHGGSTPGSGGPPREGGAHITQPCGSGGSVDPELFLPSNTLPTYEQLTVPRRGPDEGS
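Material: CHO-K1 cells stably expressing KCNQ1. Medium: assay buffer for compound exposure, DMSO matched across wells. Reagent: K+/Tl+ depolarizing stimulus. Compound dosing: single-concentration screen. Times: 37 °C overnight plating, 90-min dark dye load, 20-min compound pretreatment. Technique: FluxOR Tl+ flux fluorescence.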
KCNK9 block: KCNK9 potassium channel inhibitors, primary screen, HEK293 cells, thallium flux. 310,000 compounds, 1.2% hits. FluxOR thallium flux fluorescence; hits give low values. B-score at 10 µM;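 active means ratio B-score over 3 SD below the library mean, with starting fluorescence within 5 SD of its mean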;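 further: negative B-score means less thallium flux so channel inhibition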
KCNK3 block: human KCNK3 channel inhibitors, primary screen, CHO cells, FluxOR thallium flux, B-score; Potassium channel subfamily K member 3 (Homo sapiens), O14649; FluxOR fluorescence; hits give low values; 340,000 compounds, 0.84% hits; B-score at 10 µM;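 active means B-score under library mean minus 4 SD, starting fluorescence ratio at most library mean plus 5 SD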;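 further: more negative B-score means stronger inhibition of thallium flux through KCNK3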
hERG rescue: hERG rescue from dofetilide block, primary screen, cell-based, CHO-hERG, FluxOR thallium flux, dofetilide IC70; dofetilide IC70 present; activation (rescue from dofetilide block), less the hit threshold, % at 10 µM; Voltage-gated inwardly rectifying potassium channel KCNH2 (Homo sapiens), Q12809; 310,000 compounds, 0.51% hits;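 active means activation above the mean of controls blocked by dofetilide plus 5 SD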;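 further: thallium influx through hERG after potassium depolarization seen as dye fluorescence rise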
KCNQ1 block: inhibitors of human KCNQ1 channel, primary screen, cell-based, thallium flux, high-throughput; Potassium voltage-gated channel subfamily KQT member 1 (Homo sapiens), P51787; CHO-K1 KCNQ1, FluxOR thallium flux fluorescence; hits give high values; B-score at 10 µM; 310,000 compounds, 1.3% hits; AID 2642, 2010;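 active means compounds whose thallium flux B-score, printed positive for inhibition, exceeds three library SD while starting fluorescence stays within three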;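 further: channel opened by potassium depolarization with thallium stimulus after 20 min compound exposure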
KCNK9 inh conf: KCNK9 potassium channel inhibitors, confirmation, HEK293 cells, thallium flux, duplicate. shares compounds with KCNK9 block. FluxOR thallium flux fluorescence. inhibition, % at 10 µM. 4,900 compounds, 43% hits;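 active means thallium signal inhibited by more than 5 SD of the compound-free buffer control wells, on both duplicate plates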
Kir21 sel: mouse Kir2.1 channel inhibition, confirmation, selectivity assay for KCNK9 modulator project, cell-based, HEK293, thallium flux; shares compounds with KCNK9 block; Kir2.1 cells, FluxOR thallium flux fluorescence; inhibition, % at 10 µM; 4,900 compounds, 4% hits;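 active means thallium signal drop more than 5 SD beyond the mean of the no-compound control wells, seen in both duplicate plates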;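 further: signal is fluorescence rise after thallium addition divided by baseline fluorescence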
HEK293 Tl ctr: thallium flux in non-induced HEK293 cells, confirmation, counter-screen for KCNK9 inhibitor project, cell-based, second counter screen, non-induced KCNK9-HEK293. shares compounds with KCNK9 block. FluxOR thallium flux. inhibition, % at 10 µM. 4,900 compounds, 40% hits;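 active means thallium signal drop beyond 5 SD of the untreated control mean, on both duplicate plates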
KCNK3 inh conf: retest of human KCNK3 channel inhibitors, confirmation, CHO cells, FluxOR thallium flux, triplicate; ratio percent of control, % at 10 µM; FluxOR fluorescence; 0% buffer, 100% carvedilol maximal block; AID 651638, 2012; 2,400 compounds, 99% hits; shares compounds with KCNK3 block;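 active means ratio percent of control, averaged over triplicates, above buffer control mean plus 5 SD, cut at about 64% in these data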;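 further: ratio is the fluorescence rise from min to max over baseline after thallium stimulus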
KCNK3 uninduced: thallium flux inhibition in non-induced cells, primary screen, counter-screen for KCNK3 inhibitor project, cell-based, non-induced KCNK3 line, FluxOR thallium, triplicate; shares compounds with KCNK3 block; non-induced KCNK3 parental cells; hits give low values; thallium flux ratio (lower = more inhibition) at 10 µM; 2,400 compounds, 40% hits;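 active means thallium flux ratio, averaged over three wells, more than 5 SD below the buffer control mean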;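 further: host cells are CHO cells without KCNK3 induction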
Large screens that a line does not name were inactive (follow-up assays come after a bar, where shown). A selection: hits, their analogues and other compounds. The true share with any hit is near 3.1%.

O=S1(=O)N(Cc2ccc(F)cc2)CCCN1Cc1ccccc1Cl	KCNK9 block -8.3, KCNK3 block -12 | KCNK9 inh conf 74% | Kir21 sel inactive | HEK293 Tl ctr 42% | KCNK3 inh conf 125 | KCNK3 uninduced 0.14
CC(C)(C)c1cc(OC(=O)Cc2ccccc2)ccc1O	KCNK9 block -12 | KCNK9 inh conf 58% | Kir21 sel inactive | HEK293 Tl ctr 30%
CC1CCC(C(C)C)C(OC(=O)Cn2c(COc3ccccc3)[n+](C)c3ccccc32)C1 (stereo unspecified)	KCNK9 block -12, KCNK3 block -8.9, KCNQ1 block 10 | KCNK9 inh conf 74% | Kir21 sel 77% | HEK293 Tl ctr inactive | KCNK3 inh conf 122 | KCNK3 uninduced inactive
C#C[C@]1(O)CC[C@H]2[C@@H]3CCC4=Cc5nc6nc7ccccc7n6cc5C[C@]4(C)[C@H]3CC[C@@]21C	KCNK3 block -16 (no result: KCNQ1 pot, KCNK9 block, hERG rescue, KCNQ1 block) | KCNK3 inh conf 132 | KCNK3 uninduced 0.12
COc1ccc(NC2=NC(C)(C)CS2)cc1	none
COc1ccc(N2C(=O)C(=O)N(c3ccc(OC)cc3)P2(=O)N(CCCl)CCCl)cc1	none (no result: KCNQ1 pot, KCNK9 block, hERG rescue, KCNQ1 block)
C/C(=N\NC(=O)c1ccccc1)c1c(O)n(Cc2ccccc2)c(=O)[nH]c1=O	none
Cc1cc(C)n(-c2ccc(NN=C(C#N)C#N)cc2)n1	none
CCC1(NS(=O)(=O)c2ccc(N)cc2)C(=O)N(C)C(=O)N(C)C1=O	none (no result: KCNQ1 pot, KCNK9 block, hERG rescue, KCNQ1 block)
CCCCn1c(O)c(C(CC)=NCc2ccc3c(c2)OCO3)c(=O)[nH]c1=O	KCNK9 block -6.9, KCNK3 block -9.7 | KCNK3 inh conf 117 | KCNK3 uninduced inactive
COC(=O)c1ccc(COc2cc(C)cc3oc(=O)c4c(c23)CCCC4)o1	KCNK9 block -13, KCNK3 block -9.1 | KCNK9 inh conf 26% | Kir21 sel inactive | HEK293 Tl ctr inactive | KCNK3 inh conf 100 | KCNK3 uninduced inactive
O=c1c2ccccc2nc(/C=C\c2ccccc2[N+](=O)[O-])n1-c1ccccc1O	KCNK3 block -10 | KCNK3 inh conf 112 | KCNK3 uninduced 0.14
CCCCNC(C)Cc1ccccc1 (stereo unspecified)	none (no result: KCNQ1 pot, KCNK9 block, hERG rescue, KCNQ1 block)
Cc1ccccc1-c1ccc2n1Cc1cnnn1-c1ccccc1-2	none (no result: KCNQ1 pot, KCNK9 block, hERG rescue, KCNQ1 block)
COC(=O)C1=C(c2ccc(S(C)(=O)=O)cc2)C[C@@H]2CC[C@H]1N2C(=O)NCc1ccc(C(F)(F)F)cc1	none
COc1cccc(-n2c(-c3ccoc3)nc3ccccc3c2=O)c1	KCNK9 block -18 | KCNK9 inh conf inactive | Kir21 sel inactive | HEK293 Tl ctr inactive
Cc1ccccc1CN1CCCN(Cc2ccc(Cl)cc2)S1(=O)=O	KCNK9 block -21 | KCNK9 inh conf 72% | Kir21 sel inactive | HEK293 Tl ctr 38% | KCNK3 inh conf 119 | KCNK3 uninduced inactive
O=C([O-])c1ccc(-[n+]2c(-c3ccccc3)cc(-c3ccccc3)cc2-c2ccccc2)cc1	none
COc1ccc(-n2c(/C=C/c3ccc(O)c(OC)c3)nc3ccccc3c2=O)cc1	none
CCCCCCCC(=O)NC(Oc1ccccc1[N+](=O)[O-])C(Cl)(Cl)Cl (stereo unspecified)	KCNK3 block -12 | KCNK3 inh conf 115 | KCNK3 uninduced inactive
C[n+]1c(-c2ccccc2)cc(-c2ccc(O)cc2)cc1-c1ccccc1	none
Cc1ccccc1-n1c(C)cc(/C=C2/C(=O)NC(=O)N(Cc3ccco3)C2=O)c1C	KCNK9 block -15 | KCNK9 inh conf 34% | Kir21 sel inactive | HEK293 Tl ctr 32% | KCNK3 inh conf 138 | KCNK3 uninduced 0.11
CCSC(=O)N1CCCCCC1	none (no result: KCNQ1 pot, KCNK9 block, hERG rescue, KCNQ1 block)
Cc1cc(OCC(=O)O)c2c3c(c(=O)oc2c1)CCCC3	none
COc1cccc(N2CCN(Cc3cccc(Cl)c3)CC2)c1	none
COc1cc(CN2CCN(c3cc(C)ccc3C)CC2)ccc1O	none | KCNK9 inh conf inactive | Kir21 sel inactive | HEK293 Tl ctr inactive
CCOc1ccccc1CN1CCCC(C(=O)c2cc(F)ccc2F)C1 (stereo unspecified)	none | KCNK9 inh conf inactive | Kir21 sel inactive | HEK293 Tl ctr inactive
COc1ccccc1CN1CCCC(C(=O)c2ccccc2SC)C1 (stereo unspecified)	none | KCNK9 inh conf inactive | Kir21 sel inactive | HEK293 Tl ctr inactive
CCC(C(=O)N1CCC2(CC1)OCCO2)n1c2ccccc2c2nc(=O)cc(C)n21 (stereo unspecified)	KCNK3 block -10 | KCNK3 inh conf 90 | KCNK3 uninduced inactive

Screens from PubChem.
